Five substances from article PMC2802833 (Journal of Alzheimer's disease : JAD, 2009) can be followed below.

Strand notation (5' to 3'): a small letter for the sugar, then the base; units joined by * are phosphorothioate-linked, units joined directly phosphodiester-linked; [ ] holds rarer units or linkages, { } end groups; capitals alone tell only the bases. d = 2'-deoxy (DNA)

Series [1] has as its system primary mouse BMEC monolayers. Description: Transport. In kind it is cell-based. As to conditions: 1 μg/mL unlabeled Aβ42 added to abluminal chamber; n = 13-15/group. The procedure, abridged:
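Primary mouse brain endothelial cells were isolated by enzyme digestion and Percoll gradient. They were seeded at 4 × 10^4 cells/insert on fibronectin/collagen IV-coated 0.33 cm2, 0.4 μm polyester Transwells and grown to confluence (~3 days) in DMEM/F-12 with 20% plasma-derived serum, bFGF and 500 nM hydrocortisone. Assays ran in HEPES buffer pH 7.4 with 1% BSA. Radio-iodinated Aβ42 (1 × 10^6 cpm/mL) was placed in the loading chamber, with or without unlabelled Aβ42 (1 μg/mL). TCA-precipitable counts were used to give clearance and membrane-corrected permeability (cm/min).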

Series [2] in a line: In vivo brain-to-blood efflux rate of i.c.v. P-Olg. As to conditions: after i.c.v. injection, 5 × 10^3 cpm/μl, 2-20 min; n = 2-3 mice/time point. Further details: species or system mouse. The essentials: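 Oligonucleotide was kinase-labelled, ethanol-precipitated, stored at −70°C and used within 48 h. After i.c.v. injection into anaesthetised mice, animals were decapitated at 2, 5, 10 or 20 min and brain radioactivity counted. The t = 0 level came from urethane-overdosed mice. Log % injected dose was plotted against time, and the slope (efflux rate) was obtained by linear regression. n = 2–3 mice/time point.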

A short description of series [3]: Saturability of brain uptake for cocktail ODNs. It counts as in vivo. Particulars: 10 μg/mouse unlabeled PS-ODN i.v., brain/serum ratio at 30 min; n = 8-9/group. The procedure, abridged: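 Labelled 19mer or 23mer (5 × 10^5 cpm/200 μl lactated Ringer's–1% BSA) was given i.v. with or without 10 μg/mouse of the corresponding unlabelled phosphorothioate oligonucleotide. Brain and serum were collected 30 min after injection. Results were expressed as brain/serum ratios.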

The test system of series [4] is LRP-1. Description: Immunohistochemistry of LRP-1 in isolated mouse brain microvessels. It counts as cell-based. As to conditions: isolated MBMs, 10 μg/mL, 24 h; buffer = 100%; n = 5-6 slides/group. The essentials:
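Cerebral cortices from 10–12 adult male CD-1 mice, meninges removed, were homogenised in cold HEPES/dextran stock buffer. Microvessels were isolated by nylon-mesh filtration and dextran centrifugation, then kept in incubation buffer pH 7.4. They were exposed to buffer, random antisense or antisense cocktail (10 μg/mL) for 24 h. Vessels were heat-fixed, fixed in 3.7% formaldehyde and Triton-permeabilised, then stained overnight at 4°C with anti-LRP-1 antibody (10 μg/mL). Mean fluorescence was measured from 5–6 […]/group.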

Series [5] concerns the target LRP-1 (Mus musculus, UniProt Q91ZX7). Description: Inhibition by RAP of brain-to-blood efflux of i.c.v. I-Aβ42. As to conditions: n = 9/group. In kind it is in vivo.

LRP-1 (Mus musculus, UniProt Q91ZX7), sequence (Q91ZX7 20-4545): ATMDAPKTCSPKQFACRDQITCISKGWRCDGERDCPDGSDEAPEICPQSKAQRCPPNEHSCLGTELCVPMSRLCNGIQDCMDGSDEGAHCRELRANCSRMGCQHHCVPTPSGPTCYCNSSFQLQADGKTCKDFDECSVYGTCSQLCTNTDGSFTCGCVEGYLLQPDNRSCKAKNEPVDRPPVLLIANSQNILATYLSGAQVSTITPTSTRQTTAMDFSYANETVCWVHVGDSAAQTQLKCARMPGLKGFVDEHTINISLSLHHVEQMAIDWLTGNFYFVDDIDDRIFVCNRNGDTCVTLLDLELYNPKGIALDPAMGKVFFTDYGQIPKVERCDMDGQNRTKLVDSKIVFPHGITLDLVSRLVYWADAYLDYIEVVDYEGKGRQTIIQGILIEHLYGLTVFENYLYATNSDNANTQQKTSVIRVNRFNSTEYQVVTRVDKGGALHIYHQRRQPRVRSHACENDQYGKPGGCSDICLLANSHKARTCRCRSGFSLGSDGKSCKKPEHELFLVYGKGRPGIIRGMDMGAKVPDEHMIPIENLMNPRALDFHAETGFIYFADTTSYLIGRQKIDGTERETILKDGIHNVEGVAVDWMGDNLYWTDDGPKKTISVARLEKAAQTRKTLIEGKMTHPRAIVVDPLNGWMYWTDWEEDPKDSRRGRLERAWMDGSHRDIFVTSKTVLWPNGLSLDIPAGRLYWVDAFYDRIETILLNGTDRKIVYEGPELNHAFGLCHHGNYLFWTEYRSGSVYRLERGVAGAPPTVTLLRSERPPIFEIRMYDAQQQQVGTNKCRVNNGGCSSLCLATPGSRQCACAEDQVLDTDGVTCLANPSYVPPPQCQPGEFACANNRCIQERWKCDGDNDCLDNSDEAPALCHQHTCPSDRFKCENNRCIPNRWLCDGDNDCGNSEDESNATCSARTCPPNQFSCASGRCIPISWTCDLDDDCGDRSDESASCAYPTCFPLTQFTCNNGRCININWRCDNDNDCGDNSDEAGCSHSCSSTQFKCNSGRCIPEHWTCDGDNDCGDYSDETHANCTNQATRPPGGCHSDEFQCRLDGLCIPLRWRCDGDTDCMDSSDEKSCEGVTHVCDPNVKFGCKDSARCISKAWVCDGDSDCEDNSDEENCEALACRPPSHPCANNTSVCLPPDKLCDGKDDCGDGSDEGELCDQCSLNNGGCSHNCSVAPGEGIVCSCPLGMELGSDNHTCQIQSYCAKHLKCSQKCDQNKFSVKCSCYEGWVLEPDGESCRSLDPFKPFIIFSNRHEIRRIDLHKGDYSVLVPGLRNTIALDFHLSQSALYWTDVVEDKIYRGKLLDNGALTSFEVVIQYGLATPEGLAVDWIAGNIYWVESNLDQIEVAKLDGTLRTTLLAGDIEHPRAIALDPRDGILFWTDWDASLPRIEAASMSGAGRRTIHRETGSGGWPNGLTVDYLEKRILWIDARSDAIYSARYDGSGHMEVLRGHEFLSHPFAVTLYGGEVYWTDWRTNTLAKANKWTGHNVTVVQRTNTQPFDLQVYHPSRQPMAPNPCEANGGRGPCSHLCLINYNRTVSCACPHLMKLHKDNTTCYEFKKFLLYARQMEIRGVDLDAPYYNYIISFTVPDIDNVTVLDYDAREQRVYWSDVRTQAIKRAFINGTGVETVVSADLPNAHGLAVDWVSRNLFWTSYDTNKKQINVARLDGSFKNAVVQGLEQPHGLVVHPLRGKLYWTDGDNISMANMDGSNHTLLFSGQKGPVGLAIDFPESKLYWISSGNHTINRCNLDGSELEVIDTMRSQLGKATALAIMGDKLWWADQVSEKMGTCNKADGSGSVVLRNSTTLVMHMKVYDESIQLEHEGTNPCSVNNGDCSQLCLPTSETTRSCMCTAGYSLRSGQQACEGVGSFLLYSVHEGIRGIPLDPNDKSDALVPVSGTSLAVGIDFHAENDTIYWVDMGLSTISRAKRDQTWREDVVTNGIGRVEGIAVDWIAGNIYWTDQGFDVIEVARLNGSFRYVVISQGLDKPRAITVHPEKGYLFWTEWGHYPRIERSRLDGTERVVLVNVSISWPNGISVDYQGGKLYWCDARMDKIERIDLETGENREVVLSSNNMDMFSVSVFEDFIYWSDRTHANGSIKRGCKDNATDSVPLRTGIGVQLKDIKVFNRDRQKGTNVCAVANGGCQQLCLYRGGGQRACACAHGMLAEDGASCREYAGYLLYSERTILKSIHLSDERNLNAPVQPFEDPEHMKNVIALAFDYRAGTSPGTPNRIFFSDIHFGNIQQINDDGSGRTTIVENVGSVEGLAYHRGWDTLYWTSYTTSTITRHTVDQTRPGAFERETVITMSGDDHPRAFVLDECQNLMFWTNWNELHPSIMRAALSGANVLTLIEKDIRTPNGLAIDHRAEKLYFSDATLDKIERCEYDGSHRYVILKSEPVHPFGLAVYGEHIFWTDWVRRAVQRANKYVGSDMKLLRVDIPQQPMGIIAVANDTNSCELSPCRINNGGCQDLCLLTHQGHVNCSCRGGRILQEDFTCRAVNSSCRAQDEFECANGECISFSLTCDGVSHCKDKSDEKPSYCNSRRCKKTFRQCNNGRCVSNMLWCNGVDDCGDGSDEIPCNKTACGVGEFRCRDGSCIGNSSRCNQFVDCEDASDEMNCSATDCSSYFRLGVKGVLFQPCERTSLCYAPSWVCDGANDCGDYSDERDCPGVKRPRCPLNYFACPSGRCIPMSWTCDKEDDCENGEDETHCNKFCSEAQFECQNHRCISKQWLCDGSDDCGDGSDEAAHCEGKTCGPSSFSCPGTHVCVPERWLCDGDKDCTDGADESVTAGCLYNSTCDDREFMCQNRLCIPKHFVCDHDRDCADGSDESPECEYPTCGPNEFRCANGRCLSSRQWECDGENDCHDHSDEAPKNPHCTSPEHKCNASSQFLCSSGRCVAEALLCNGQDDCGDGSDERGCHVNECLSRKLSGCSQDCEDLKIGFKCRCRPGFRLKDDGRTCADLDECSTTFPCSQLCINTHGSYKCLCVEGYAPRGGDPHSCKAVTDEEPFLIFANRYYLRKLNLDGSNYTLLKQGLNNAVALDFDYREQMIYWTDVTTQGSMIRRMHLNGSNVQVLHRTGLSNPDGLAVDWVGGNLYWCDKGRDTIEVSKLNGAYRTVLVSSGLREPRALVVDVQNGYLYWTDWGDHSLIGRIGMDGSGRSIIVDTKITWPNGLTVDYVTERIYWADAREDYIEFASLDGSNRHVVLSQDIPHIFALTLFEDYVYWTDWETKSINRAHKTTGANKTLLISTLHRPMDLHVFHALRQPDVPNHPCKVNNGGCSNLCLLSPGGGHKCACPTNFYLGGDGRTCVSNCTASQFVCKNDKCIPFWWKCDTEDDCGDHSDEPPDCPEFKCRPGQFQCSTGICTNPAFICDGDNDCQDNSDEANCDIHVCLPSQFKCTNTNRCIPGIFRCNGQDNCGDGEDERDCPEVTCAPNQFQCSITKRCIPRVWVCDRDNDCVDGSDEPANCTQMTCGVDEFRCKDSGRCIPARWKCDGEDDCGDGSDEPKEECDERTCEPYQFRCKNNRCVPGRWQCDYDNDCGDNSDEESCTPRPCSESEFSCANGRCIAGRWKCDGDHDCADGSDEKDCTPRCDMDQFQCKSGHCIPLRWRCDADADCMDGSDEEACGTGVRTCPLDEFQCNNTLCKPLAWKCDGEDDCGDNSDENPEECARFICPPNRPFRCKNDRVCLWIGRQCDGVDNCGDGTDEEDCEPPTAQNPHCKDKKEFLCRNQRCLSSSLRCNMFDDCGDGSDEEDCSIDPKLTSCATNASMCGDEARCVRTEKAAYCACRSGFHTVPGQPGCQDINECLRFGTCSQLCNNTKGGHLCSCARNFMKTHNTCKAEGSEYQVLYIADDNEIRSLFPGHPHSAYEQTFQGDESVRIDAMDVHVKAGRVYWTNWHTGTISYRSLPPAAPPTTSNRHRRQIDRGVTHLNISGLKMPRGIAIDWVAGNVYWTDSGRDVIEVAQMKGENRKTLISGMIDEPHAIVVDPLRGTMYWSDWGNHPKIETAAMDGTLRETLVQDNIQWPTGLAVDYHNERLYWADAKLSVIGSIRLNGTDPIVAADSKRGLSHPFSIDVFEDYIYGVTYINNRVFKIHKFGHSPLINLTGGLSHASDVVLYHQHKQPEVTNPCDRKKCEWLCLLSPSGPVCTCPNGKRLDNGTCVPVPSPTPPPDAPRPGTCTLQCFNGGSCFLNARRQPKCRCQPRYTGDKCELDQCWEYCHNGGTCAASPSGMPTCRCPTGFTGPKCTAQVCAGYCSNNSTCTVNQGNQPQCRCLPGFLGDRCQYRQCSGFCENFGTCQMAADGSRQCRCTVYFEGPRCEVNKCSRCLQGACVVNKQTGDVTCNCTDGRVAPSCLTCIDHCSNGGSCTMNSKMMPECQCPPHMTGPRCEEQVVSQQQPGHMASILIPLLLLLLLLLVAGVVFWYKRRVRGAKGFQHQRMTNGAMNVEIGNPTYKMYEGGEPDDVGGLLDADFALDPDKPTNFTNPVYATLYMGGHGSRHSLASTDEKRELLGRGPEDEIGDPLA

For the substance “Aβ42: 42 amino acid murine Aβ (Bachem), unlabeled, used as competitor of I-Aβ42 transport”, in series [1], the “abluminal-to-luminal transport of I-Aβ42 (saturability)” value is “significantly (p < 0.01) inhibited”. Take “P-19mer: 19mer (Anti-LRP1) phosphorothioate ODN 5′-(_P=S)TGATTTGGTCTCTGCAGGC-3′, directed at an LRP-1 coding region (nt 559–541) (antisense dT*dG*dA*dT*dT*dT*dG*dG*dT*dC*dT*dC*dT*dG*dC*dA*dG*dG*dC)”: in series [2], the “half-time clearance from brain” value came to 231.5 min. In series [3], the “brain uptake on co-administration of unlabeled PS-ODN (saturability)” value is “not significantly decreased”. With “P-23mer: 23mer (Anti-LRP1) phosphorothioate ODN 5′-(_P=S)GTGTGGGCCGATGCAAACAGCAG-3′, designed to bind the translation start site (nt 442–418) (antisense dG*dT*dG*dT*dG*dG*dG*dC*dC*dG*dA*dT*dG*dC*dA*dA*dA*dC*dA*dG*dC*dA*dG)”, the “half-time clearance from brain” value in series [2] is on record as 47.8 min. In addition, in series [3], the “brain uptake on co-administration of unlabeled PS-ODN (saturability)” value was “significantly decreased”. For the substance “random antisense: 21mer (Random) control PS-ODN 5′-(_P=S)GAGAAGGTTGTGTGATCTTCA, no sequence homology with any mouse genes (antisense dG*dA*dG*dA*dA*dG*dG*dT*dT*dG*dT*dG*dT*dG*dA*dT*dC*dT*dT*dC*dA)”, the “mean fluorescent intensity (LRP-1 immunofluorescence)” value in series [4] is reported as 111.14%.

For receptor-associated protein [RAP], in series [5], the “brain-to-blood efflux of i.c.v. administered I-Aβ42” value is “inhibits”.
